Twelve molecules from ChEMBL document CHEMBL4842356, “Discovery, optimization, and target identification of novel coumarin derivatives as HIV-1 reverse transcriptase-associated ribonuclease H inhibitors” (Eur J Med Chem, 2021) can be followed below.

The subject of one experiment is MT4. The experiment is described as follows: Cytotoxicity against mock-infected human MT4 cells assessed as reduction in cell viability measured after 5 days by MTT assay. It counts as functional. The conditions noted are these: MT4, 120 h, time 5 day. In outline: (§1)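 MT-4 cells (exponentially growing, resuspended at 6 × 10⁵ cells/mL) were seeded onto serial five-fold compound dilutions and infected with 100–300 CCID₅₀ virus stock, or given medium only (mock). Viability was read by MTT at 540 and 690 nm five days after infection, using the median OD of three wells. EC₅₀ is 50% protection from viral cytopathicity. CC₅₀ is 50% loss of viability in mock-infected cells.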

Experiment [1] has as its target Human immunodeficiency virus type 1 reverse transcriptase (Human immunodeficiency virus 1, UniProt Q72547). The experiment is described as follows: Inhibition of wild type HIV1 Reverse transcriptase RNase H expressed in Escherichia coli using 5'-UUUUUUUUUAGGAUACAUAUGGUUAAAGU-3' oligonucleotide as substrate and DNA21P as primer in presence of [gamma32P]-ATP by PAGE analysis. An outline of the steps: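 Wild-type HIV-1 BH10 RT was expressed in E. coli and purified. RNase H activity was measured on a 31-nt RNA, 5′-³²P-labelled, annealed to a 21-nt DNA (31T/21P). Cleaved substrate was quantified without inhibitor (5% DMSO) and with compound over 0.2–100 µM. IC₅₀ values were taken from dose-response curves.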

Experiment [2] concerns Human immunodeficiency virus 2. The experiment is described as follows: Antiviral activity against HIV2 ROD infected in human MT4 cells assessed as protection against virus-induced cytopathic effect incubated for 5 days by MTT assay. The conditions noted are these: Human immunodeficiency virus 2, ISOLATE ROD, MT4, 120 h.
Experiment [3] has as its system Human immunodeficiency virus 1. The experiment is described as follows: Antiviral activity against HIV1 RES056 infected in human MT4 cells assessed as protection against virus-induced cytopathic effect incubated for 5 days by MTT assay. It counts as functional, organism-based. The conditions noted are these: Human immunodeficiency virus 1, RES056, MT4, 120 h. An outline of the steps: as §1

The subject of experiment [4] is Human immunodeficiency virus 1. The experiment is described as follows: Antiviral activity against wild type HIV1 3B infected in human MT4 cells assessed as protection against virus-induced cytopathic effect incubated for 5 days by MTT assay. The conditions noted are these: Human immunodeficiency virus 1, 3B, MT4, 120 h. It counts as functional, organism-based. An outline of the steps:
as §1

Experiment [5] addresses Human immunodeficiency virus type 1 reverse transcriptase (Human immunodeficiency virus 1) (UniProt Q72547). The experiment is described as follows: Inhibition of wild type HIV1 Reverse transcriptase RNase H expressed in Escherichia coli at 100 uM using 5'-UUUUUUUUUAGGAUACAUAUGGUUAAAGU-3' oligonucleotide as substrate and DNA21P as primer in presence of [gamma32P]-ATP by PAGE analysis relative to control.

The target is the same in experiment [6]. The experiment in a line: Inhibition of wild type HIV1 Reverse transcriptase RNase H expressed in Escherichia coli at 50 uM using 5'-UUUUUUUUUAGGAUACAUAUGGUUAAAGU-3' oligonucleotide as substrate and DNA21P as primer in presence of [gamma32P]-ATP by PAGE analysis relative to control.
Experiment [7] relates to Human immunodeficiency virus 1. The experiment is described as follows: Antiviral activity against HIV1 harboring reverse transcriptase K103N mutant infected in human MT4 cells assessed as protection against virus-induced cytopathic effect incubated for 5 days by MTT assay. It counts as functional, organism-based. The note with it: Human immunodeficiency virus 1, MT4, 120 h. An outline of the steps: (§2)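 MT-4 cells (exponentially growing, resuspended at 6 × 10⁵ cells/mL) exposed to serial five-fold compound dilutions, then infected with mutant HIV-1 stock at 100–300 CCID₅₀; mock-infected wells run in parallel for cytotoxicity. Viability read by MTT at 540 and 690 nm on day 5. Median OD of three wells used; EC₅₀ is the concentration giving 50% protection from viral cytopathicity.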

The subject of experiment [8] is Human immunodeficiency virus 1. The experiment in a line: Antiviral activity against HIV1 harboring reverse transcriptase Y188L mutant infected in human MT4 cells assessed as protection against virus-induced cytopathic effect incubated for 5 days by MTT assay. It counts as functional, organism-based. The note with it: Human immunodeficiency virus 1, MT4, 120 h. An outline of the steps:
as §2

For experiment [9], the system named is Human immunodeficiency virus 1. The experiment in a line: Antiviral activity against HIV1 L1001 infected in human MT4 cells assessed as protection against virus-induced cytopathic effect incubated for 5 days by MTT assay. Type of experiment: functional, organism-based. The note with it: Human immunodeficiency virus 1, L1001, MT4, 120 h. An outline of the steps:
as §2

Experiment [10] concerns Human immunodeficiency virus 1. The experiment is described as follows: Antiviral activity against HIV1 harboring reverse transcriptase V106A/F227 mutant infected in human MT4 cells assessed as protection against virus-induced cytopathic effect incubated for 5 days by MTT assay. It counts as functional, organism-based. The note with it: Human immunodeficiency virus 1, MT4, 120 h. In outline: as §2

For experiment [11], the system named is Human immunodeficiency virus 1. The experiment is described as follows: Antiviral activity against HIV1 harboring reverse transcriptase E138K mutant infected in human MT4 cells assessed as protection against virus-induced cytopathic effect incubated for 5 days by MTT assay. It counts as functional, organism-based. The note with it: Human immunodeficiency virus 1, MT4, 120 h.

The subject of experiment [12] is Human immunodeficiency virus 1. The experiment in a line: Antiviral activity against HIV1 harboring reverse transcriptase Y181C mutant infected in human MT4 cells assessed as protection against virus-induced cytopathic effect incubated for 5 days by MTT assay. It counts as functional, organism-based. The note with it: Human immunodeficiency virus 1, MT4, 120 h. In outline:
as §2

pEC50, pIC50: −log10 of the molar value.

As for `CCC1CCN(C2CCN(C(=O)c3cc4cc([N+](=O)[O-])c(O)c(O)c4oc3=O)CC2)CC1`, the CC50 in the experiment with MT4 is more than 280 µM. The pIC50 in [1] is less than 3.60. Further, the values for the pEC50 in experiment [2], in [3] and in [4] were less than 3.55, 3.67 and 3.68, respectively.

`O=C(Nc1ccc(F)cc1)c1cc2cc([N+](=O)[O-])c(O)c(O)c2oc1=O`: the inhibition in [5] was 72.5%; in experiment [6] it was less than 10%. The CC50 with MT4 is 200 µM. For the same molecule, the pIC50 in experiment [1] was less than 4.30. Also, the negative logarithm of the EC50 (pEC50) in experiment [2] and in experiment [4] was less than 3.70 throughout.

Regarding `Cc1ccnc2c1NC(=O)c1cccnc1N2C1CC1` [NEVIRAPINE], the pEC50 was 5.55 in [7]; less than 5.53 in experiment [8]; 6.15 in [9]; less than 5.24 in [10]; less than 4.82 in [3]; 5.72 in [4]. Moreover, the CC50 in the experiment with MT4 was more than 15 µM.

As for `Cc1c(O)c([N+](=O)[O-])cc2cc(C(=O)NC3CCN(Cc4cccc(Br)c4)CC3)c(=O)oc12`, the inhibition in [5] is 62.9%; in experiment [6], less than 10%. In addition, in the experiment on MT4, the CC50 was 14.7 µM. Also, the pIC50 in experiment [1] is less than 4.30. The pEC50 in experiment [2] and in experiment [4] was less than 4.83 each time.

For the molecule `O=C(O)c1cc(NC(=O)c2cc3cc([N+](=O)[O-])c(O)c(O)c3oc2=O)ccc1O`, in the experiment on MT4, the CC50 was more than 310 µM. The negative-log IC50 (pIC50) in experiment [1] was 4.68. Besides, the figures for the pEC50 in experiment [2], in [3] and in experiment [4] were 3.94, 3.97 and 4.00, respectively.

For `Cc1c(O)c([N+](=O)[O-])cc2cc(C(=O)Nc3ccc(O)c(C(=O)O)c3)c(=O)oc12`, in the experiment with MT4, the CC50 was more than 312 µM. Further, the negative-log IC50 (pIC50) in experiment [1] was 5.00. Moreover, the pEC50 in [2] is 3.92; in experiment [3] it was 3.95; in [4] it was 3.92.

`O=C(NCc1ccc(F)cc1Cl)c1cc2cc([N+](=O)[O-])c(O)c(O)c2oc1=O`: the inhibition was 68.6% in experiment [5] and less than 10% in [6]. For the same molecule, in the experiment on MT4, the CC50 was found to be 266 µM. Besides, the pIC50 in [1] is less than 4.30. The pEC50 in experiment [2] was less than 3.58; in experiment [4], 4.34.

For the molecule `O=C(c1cc2cc([N+](=O)[O-])c(O)c(O)c2oc1=O)N1CCCN(S(=O)(=O)c2ccc3ccncc3c2)CC1`, the CC50 in the experiment with MT4 was more than 231 µM. Besides, the pIC50 in [1] is 4.16. The pEC50 in experiment [2] was less than 3.64; in [3] it was 3.91; in [4], 4.08.

For `COC(=O)c1cc(NC(=O)c2cc3cc([N+](=O)[O-])c(O)c(O)c3oc2=O)ccc1O`, the pEC50 is 5.25 in [7]; 4.35 in [8]; 4.65 in experiment [11]; 4.78 in experiment [9]; 4.00 in experiment [10]; 3.77 in [2]. The pEC50 is 5.40 in [4] and 4.65 in experiment [12]. Moreover, in the experiment on MT4, the CC50 was more than 300 µM. The pIC50 in [1] was 4.91.

`CCCN(C(=O)c1cc2cc([N+](=O)[O-])c(O)c(O)c2oc1=O)[C@@H]1CCc2nc(N)sc2C1`: the CC50 with MT4 is more than 271 µM. In addition, the pIC50 in experiment [1] is 4.35. Moreover, the values for the pEC50 in experiment [2], in experiment [3] and in [4] were 3.84, 4.71 and 4.55, respectively.

As for `Cc1cccc(CN2CCC(NC(=O)c3cc4cc([N+](=O)[O-])c(O)c(C)c4oc3=O)CC2)c1`, the inhibition in experiment [5] was 72.1%; in [6], less than 10%. In addition, in the experiment with MT4, the CC50 was 3.88 µM. The negative logarithm of the IC50 (pIC50) in experiment [1] is less than 4.30. Moreover, the pEC50 in experiment [2] and in [4] was less than 5.41 throughout.

On to `Cc1c(O)c([N+](=O)[O-])cc2cc(C(=O)NC3CCN(Cc4ccc(C(N)=O)cc4)CC3)c(=O)oc12`, for which the inhibition in [5] amounted to 87.2%; in [6], 37.1%. For the same molecule, the CC50 in the experiment with MT4 is more than 260 µM. The pIC50 in experiment [1] is less than 4.30. Further, the pEC50 in experiment [2] was less than 3.59; in [4], 3.86.
